Assay results: ChEMBL document CHEMBL4311953, “Targeting DNA Repair in Tumor Cells via Inhibition of ERCC1-XPF” (J Med Chem, 2019)
One block for each compound: values may come before it. Activity calls are given as the source filed them. The calls are words filed in the database; no cut-off is given here.

Experiments:
[1] = Protein binding in serum (unknown origin); format: ADME, cell-free
Cytochrome P450 3A4 = Cytochrome P450 3A4 (Homo sapiens, UniProt P08684); assay: Inhibition of CYP3A4 (unknown origin) using midazolam as substrate; format: ADME
Chain of Cytochrome P450 3A4 (P08684 whole entry): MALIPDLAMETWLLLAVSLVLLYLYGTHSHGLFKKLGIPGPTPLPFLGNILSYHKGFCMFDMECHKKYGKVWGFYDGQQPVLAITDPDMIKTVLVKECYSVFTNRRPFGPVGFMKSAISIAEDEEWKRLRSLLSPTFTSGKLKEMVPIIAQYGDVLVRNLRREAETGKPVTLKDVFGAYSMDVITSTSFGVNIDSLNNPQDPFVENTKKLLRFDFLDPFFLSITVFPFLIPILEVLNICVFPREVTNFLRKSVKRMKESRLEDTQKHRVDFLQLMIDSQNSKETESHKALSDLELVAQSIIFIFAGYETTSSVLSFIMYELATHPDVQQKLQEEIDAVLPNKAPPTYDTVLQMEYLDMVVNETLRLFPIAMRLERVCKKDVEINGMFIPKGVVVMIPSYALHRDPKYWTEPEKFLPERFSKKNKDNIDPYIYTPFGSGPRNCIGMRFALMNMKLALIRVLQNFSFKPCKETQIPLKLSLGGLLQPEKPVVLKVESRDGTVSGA

[2] = target: T1, DNA excision repair protein ERCC-1/DNA repair endonuclease XPF (Homo sapiens) (UniProt P07992+Q92889); assay: Inhibition of human His6-tagged ERCC1-XPF endonuclease activity expressed in Escherichia coli BL21 (DE3) at 8 uM using [6-FAM-5'-CAGCGCTCGG(20T)CCGAGCGCTG-3'-dabcyl] as substrate measured for 12 mins by fluorescence assay
Summary of the method: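 Real-time incision of 100 nM 6-FAM/dabcyl stem-loop substrate by 25 ng recombinant ERCC1-XPF in 50 mM Tris-Cl pH 8, 20 mM NaCl, 0.5 mM DTT, 0.75 mM MnCl₂ at 25°C; fluorescence (ex 485/em 520 nm) read for 12 min.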

[3] = Efflux ratio of permeability in human Caco2 cells; format: ADME, cell-based; settings: Caco-2
[4] = Stability of the compound in human liver microsomes; format: ADME, Microsome
[5] = target: T2, DNA excision repair protein ERCC-1/DNA repair endonuclease XPF (Homo sapiens, UniProt P07992+Q92889)
T2 sequence (P07992 whole entry): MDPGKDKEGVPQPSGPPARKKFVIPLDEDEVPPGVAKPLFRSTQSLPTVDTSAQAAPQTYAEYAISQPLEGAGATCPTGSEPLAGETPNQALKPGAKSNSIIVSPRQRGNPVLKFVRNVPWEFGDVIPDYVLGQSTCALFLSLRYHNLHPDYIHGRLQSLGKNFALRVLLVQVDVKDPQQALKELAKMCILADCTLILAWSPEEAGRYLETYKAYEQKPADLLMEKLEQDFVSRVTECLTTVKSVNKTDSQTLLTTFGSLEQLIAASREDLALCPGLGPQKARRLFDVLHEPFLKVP
T2 sequence (Q92889 whole entry): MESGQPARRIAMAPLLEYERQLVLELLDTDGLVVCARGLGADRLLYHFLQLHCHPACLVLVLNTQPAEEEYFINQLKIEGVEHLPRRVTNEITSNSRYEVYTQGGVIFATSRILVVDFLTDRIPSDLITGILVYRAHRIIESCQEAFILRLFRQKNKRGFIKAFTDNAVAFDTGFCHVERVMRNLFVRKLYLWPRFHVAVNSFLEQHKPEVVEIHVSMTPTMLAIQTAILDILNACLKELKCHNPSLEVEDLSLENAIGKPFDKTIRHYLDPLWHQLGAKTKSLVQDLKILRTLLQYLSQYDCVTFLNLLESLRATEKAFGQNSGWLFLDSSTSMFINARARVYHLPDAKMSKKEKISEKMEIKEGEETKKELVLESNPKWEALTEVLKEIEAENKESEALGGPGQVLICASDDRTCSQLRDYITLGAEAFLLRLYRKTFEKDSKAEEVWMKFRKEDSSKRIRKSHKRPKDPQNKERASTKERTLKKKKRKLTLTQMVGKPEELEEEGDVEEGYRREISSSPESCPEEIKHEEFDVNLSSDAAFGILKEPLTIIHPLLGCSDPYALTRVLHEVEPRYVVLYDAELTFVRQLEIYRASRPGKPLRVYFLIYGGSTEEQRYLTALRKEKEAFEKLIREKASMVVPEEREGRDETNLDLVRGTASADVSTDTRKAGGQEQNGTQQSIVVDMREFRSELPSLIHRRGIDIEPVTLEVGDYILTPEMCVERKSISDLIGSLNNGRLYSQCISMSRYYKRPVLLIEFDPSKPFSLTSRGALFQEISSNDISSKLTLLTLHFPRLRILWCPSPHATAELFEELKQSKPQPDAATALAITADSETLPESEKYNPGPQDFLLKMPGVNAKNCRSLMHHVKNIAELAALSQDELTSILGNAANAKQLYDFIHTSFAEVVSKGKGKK

Cytochrome P450 1A2 = target: T3, Cytochrome P450 1A2 (Homo sapiens, UniProt P05177); assay: Inhibition of CYP1A2 (unknown origin); format: ADME
T3 sequence (P05177 whole entry): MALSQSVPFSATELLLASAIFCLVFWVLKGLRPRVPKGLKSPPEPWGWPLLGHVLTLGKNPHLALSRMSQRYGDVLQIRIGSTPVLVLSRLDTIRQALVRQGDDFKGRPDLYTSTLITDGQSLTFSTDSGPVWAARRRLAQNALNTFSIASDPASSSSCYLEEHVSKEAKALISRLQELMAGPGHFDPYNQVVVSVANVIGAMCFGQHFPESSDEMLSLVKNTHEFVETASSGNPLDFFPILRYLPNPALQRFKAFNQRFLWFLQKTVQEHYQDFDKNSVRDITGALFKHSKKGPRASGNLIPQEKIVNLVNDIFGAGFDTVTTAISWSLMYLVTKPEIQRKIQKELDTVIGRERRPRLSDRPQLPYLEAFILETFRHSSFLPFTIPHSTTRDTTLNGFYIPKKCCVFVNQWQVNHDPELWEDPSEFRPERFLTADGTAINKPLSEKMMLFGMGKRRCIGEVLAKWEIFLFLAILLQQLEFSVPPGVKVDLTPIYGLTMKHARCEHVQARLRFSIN

Cytochrome P450 2C9 = Cytochrome P450 2C9 (Homo sapiens, UniProt P11712); assay: Inhibition of CYP2C9 (unknown origin); format: ADME
Chain of Cytochrome P450 2C9 (P11712 whole entry): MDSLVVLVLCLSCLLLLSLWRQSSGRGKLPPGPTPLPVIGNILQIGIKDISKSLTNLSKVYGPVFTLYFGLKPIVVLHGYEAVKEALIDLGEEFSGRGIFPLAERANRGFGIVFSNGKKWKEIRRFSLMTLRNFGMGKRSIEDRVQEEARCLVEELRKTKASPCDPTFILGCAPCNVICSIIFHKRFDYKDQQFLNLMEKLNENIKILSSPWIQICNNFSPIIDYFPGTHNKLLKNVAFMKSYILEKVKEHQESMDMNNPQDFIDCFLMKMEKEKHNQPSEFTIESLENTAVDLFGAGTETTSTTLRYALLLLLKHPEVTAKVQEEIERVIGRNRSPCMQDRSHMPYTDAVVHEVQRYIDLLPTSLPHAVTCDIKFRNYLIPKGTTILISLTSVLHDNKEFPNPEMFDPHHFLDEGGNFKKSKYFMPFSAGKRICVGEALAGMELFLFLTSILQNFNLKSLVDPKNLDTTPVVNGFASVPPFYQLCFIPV

Cytochrome P450 2C19 = Cytochrome P450 2C19 (Homo sapiens, UniProt P33261); assay: Inhibition of CYP2C19 (unknown origin); format: ADME
Chain of Cytochrome P450 2C19 (P33261 whole entry): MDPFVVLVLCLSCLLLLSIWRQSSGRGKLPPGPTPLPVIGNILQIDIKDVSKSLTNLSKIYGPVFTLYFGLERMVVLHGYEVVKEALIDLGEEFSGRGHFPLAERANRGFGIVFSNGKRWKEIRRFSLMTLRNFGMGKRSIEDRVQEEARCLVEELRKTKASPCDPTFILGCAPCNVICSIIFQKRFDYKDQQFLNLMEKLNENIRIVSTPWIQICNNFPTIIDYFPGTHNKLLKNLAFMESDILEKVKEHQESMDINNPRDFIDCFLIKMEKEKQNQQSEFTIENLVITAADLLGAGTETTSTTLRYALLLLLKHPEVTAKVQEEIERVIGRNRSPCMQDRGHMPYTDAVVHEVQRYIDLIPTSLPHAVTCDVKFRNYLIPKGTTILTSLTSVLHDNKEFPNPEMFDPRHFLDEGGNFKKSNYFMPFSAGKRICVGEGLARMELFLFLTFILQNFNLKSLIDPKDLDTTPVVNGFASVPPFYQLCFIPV

Cytochrome P450 2D6 = Cytochrome P450 2D6 (Homo sapiens, UniProt P10635); assay: Inhibition of CYP2D6 (unknown origin); format: ADME
Chain of Cytochrome P450 2D6 (P10635 whole entry): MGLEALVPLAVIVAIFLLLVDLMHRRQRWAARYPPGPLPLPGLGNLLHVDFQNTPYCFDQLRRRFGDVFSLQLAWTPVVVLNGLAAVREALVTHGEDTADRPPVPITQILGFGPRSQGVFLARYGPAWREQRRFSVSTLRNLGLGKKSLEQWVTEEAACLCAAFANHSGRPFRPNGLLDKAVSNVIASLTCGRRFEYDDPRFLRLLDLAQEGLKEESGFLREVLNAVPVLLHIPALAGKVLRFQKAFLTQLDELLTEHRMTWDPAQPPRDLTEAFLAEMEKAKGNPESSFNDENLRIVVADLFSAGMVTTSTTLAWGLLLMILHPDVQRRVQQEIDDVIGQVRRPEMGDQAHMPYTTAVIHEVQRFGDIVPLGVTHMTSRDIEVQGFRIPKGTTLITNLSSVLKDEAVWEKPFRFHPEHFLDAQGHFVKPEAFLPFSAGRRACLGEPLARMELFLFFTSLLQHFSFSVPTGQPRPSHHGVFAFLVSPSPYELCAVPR

HCT-116 [6] = assay: (§1) Potentiation of cyclophosphamide-induced cytotoxicity against human HCT116 cells assessed as reduction in colony formation at 2 uM incubated for 4 hrs prior to 300 uM cyclophosphamide addition for 24 hrs followed by compound washout and subsequent compound redosing and measured after 8 days by crystal violet staining-based assay; format: functional; parameters: scale not given: the % may be the effect or the level left
Summary of the method: (§2)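 HCT-116 cells plated in triplicate, attached overnight, pretreated 4 h with 1 or 2 μM compound, then cyclophosphamide (0-300 μM) added for 24 h; medium replaced with compound alone and incubated 8 more days at 37°C, 5% CO₂. Crystal violet colonies counted, surviving fraction calculated; three independent sets, Student's t-test.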

[7] = target: T1, DNA excision repair protein ERCC-1/DNA repair endonuclease XPF (Homo sapiens); assay: (§3) Inhibition of ERCC1-XPF-mediated nucleotide excision repair in human HCT116 cells assessed as reduction in removal of UV-induced cyclobutane pyrimidine dimer by measuring cyclobutane pyrimidine dimer level at 2 uM incubated for 1 hr prior to compound washout followed by 8 J/m2 UV irradiation and subsequent compound addition and measured after 24 hrs by DAPI staining-based immunofluorescence assay (reference value: 80%); format: cell-based; parameters: scale not given: the % may be the effect or the level left
Summary of the method: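 HCT-116 cells on coverslips, 1 h compound pretreatment, 8 J/m² UV-C (254 nm), then fresh medium with compound at 37°C up to 24 h. Fixed, HCl-denatured, stained with anti-thymine dimer antibody plus fluorescent secondary, DAPI mount. Intensity from 50 random cells per treatment, normalized; Student's t-test.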

HCT-116 [8] = assay: Cytotoxicity against human HCT116 cells assessed as reduction in colony formation at 1 to 2 uM; settings: hct-116, 2 µM
HCT-116 [9] = assay: Phototoxicity against human HCT116 cells assessed as reduction in colony formation at 2 uM incubated for 1 hr prior to compound washout followed by 254 nm UV irradiation and subsequent compound addition measured after 10 days by crystal violet staining-based assay; format: functional, cell-based
Summary of the method: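 HCT-116 cells plated in triplicate (100-800 cells), attached overnight, treated 1 h with 1 or 2 μM compound, exposed to 0-10 J/m² 254 nm UV-C, then grown 10 days with inhibitor at 37°C, 5% CO₂. Crystal violet stained colonies counted; plating efficiency and surviving fraction calculated; three independent sets.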

[10] = target: T1, DNA excision repair protein ERCC-1/DNA repair endonuclease XPF (Homo sapiens); assay: Binding affinity to human His6-tagged ERCC1-XPF expressed in Escherichia coli BL21 (DE3) assessed as tryptophan fluorescence quenching at 2 uM by spectrofluorimetric method relative to control
Summary of the method: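 Intrinsic tryptophan fluorescence of purified ERCC1-XPF (13–20 nM) with 2 μM ligand added from stock, protein dilution kept below 3%; excitation 295 nm, quenching read at 330 nm, room temperature.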

[11] = Binding affinity to 6-FAM-5'-CAGCGCTCGG(20T)CCGAGCGCTG-3'-dabcyl DNA (unknown origin) by spectrofluorimetric method
Summary of the method: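 FAM/dabcyl-labelled stem-loop DNA substrate excited at 490 nm, emission at 520 nm followed as a function of ligand concentration; Kd obtained by nonlinear regression assuming unimodal binding.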

[12] = Binding affinity to RED-tris-NTA at 10 uM measured after 20 mins by microscale thermophoresis assay
Summary of the method: (§4)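 Truncated His-tagged dERCC1 (96-297) and dXPF (667-916) from BL21(DE3), labelled with RED-tris-NTA, at 20 nM singly or as equimolar dimer in 20 mM HEPES pH 7.4, 50 mM NaCl, 1 mM DTT, 2 mM MgCl2, 5% glycerol, 0.01% CHAPS; 10 μM compound or DMSO, 20 min room temperature; MST at high power, 670 nm emission.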

HCT-116 [13] = assay: as §1, with “50” for “300”; format: functional, cell-based; summary of the method: as §2
HCT-116 [14] = assay: as §1, with “human XPF-knockout” for “human”; format: functional; parameters: scale not given: the % may be the effect or the level left
[15] = target: T1, DNA excision repair protein ERCC-1/DNA repair endonuclease XPF (Homo sapiens); assay: Binding affinity to human N-terminal His6-tagged RED-tris-NTA labelled ERCC1 (96 to 297 residues)-XPF (667 to 916 residues) expressed in Escherichia coli BL21 (DE3) at 10 uM measured after 20 mins by microscale thermophoresis assay; summary of the method: as §4
[16] = target: T1, DNA excision repair protein ERCC-1/DNA repair endonuclease XPF (Homo sapiens); assay: Time dependent inhibition of human His6-tagged ERCC1-XPF endonuclease activity expressed in Escherichia coli BL21 (DE3) at 3 uM using [6-FAM-5'-CAGCGCTCGG(20T)CCGAGCGCTG-3'-dabcyl] as substrate in presence of 5 to 10% DMSO by fluorescence assay
Summary of the method: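 ERCC1-XPF preincubated with 3 μM compound in 10% or 5% DMSO; reactions started at T0 with substrate, or at T12 […]. Same stem-loop incision read-out (ex 485/em 520) in Tris-Cl pH 8, MnCl2 buffer at 25°C.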

HCT-116 [17] = assay: as §1, with “human XPF-knockout” for “human”, “50” for “300”; format: functional, cell-based
[18] = target: T1, DNA excision repair protein ERCC-1/DNA repair endonuclease XPF (Homo sapiens); assay: as §3, with “dimer” for “dimer by measuring cyclobutane pyrimidine dimer level”, “assay” for “assay (reference value: 80%)”; format: cell-based
Summary of the method: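 HCT-116 cells on coverslips pretreated 1 h with compound, then 8 J/m² UV-C (254 nm) and re-fed medium with compound; incubated at 37°C up to 24 h. Methanol-fixed, HCl-denatured cells stained with anti-thymine dimer antibody and fluorescent secondary, DAPI mounted. Intensity quantified from 50 random cells per treatment; Student's t-test.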

Structure (SMILES): COc1ccc2nc3cc(Cl)ccc3c(Nc3ccc(O)c(CN4CCN(C)CC4)c3)c2c1
- PB [1]: Active
- IC50 (Cytochrome P450 3A4): 1000 to 10000 nM
- inhibition [2]: Active
- efflux ratio [3]: 11.2
- Stability [4]: Unstable
- IC50 [5]: 1860 nM
- IC50 (Cytochrome P450 1A2): 10000 to 50000 nM
- IC50 (Cytochrome P450 2C9): 10000 to 50000 nM
- IC50 (Cytochrome P450 2C19): 10000 to 50000 nM
- IC50 (Cytochrome P450 2D6): 1000 to 10000 nM

- Activity [7]: 60%
- PB [1]: Active
- IC50 (Cytochrome P450 3A4): > 1000 nM
- inhibition [2]: Active
- Activity [10]: 23%
- Kd [11]: 2100 nM
- IC50 (Cytochrome P450 2C9): > 1000 nM
- Activity [12]: inactive
- IC50 (Cytochrome P450 2C19): > 1000 nM
- Activity [15]: Active
- TDI [16]: Active
- IC50 (Cytochrome P450 2D6): > 1000 nM
Structure (SMILES): COc1ccc2nc3cc(Cl)ccc3c(Nc3ccc(O)c(CN4CCN(CCN(C)C)CC4)c3)c2c1
- Activity (HCT-116 [6]): 100%
- Activity (HCT-116 [8]): Non-Toxic
- Activity (HCT-116 [9]): Active
- Activity (HCT-116 [13]): Active
- Activity (HCT-116 [14]): 100%
- Activity (HCT-116 [17]): Active

- inhibition [2]: Active
Structure (SMILES): COc1ccc2nc3cc(Cl)ccc3c(Nc3ccc(O)c(CN4CCN(C5CCCCC5)CC4)c3)c2c1

- Activity [10]: 3%
- inhibition [18]: inactive
Structure (SMILES): COc1ccc2nc3cc(Cl)ccc3c(Nc3ccc(O)c(CN4CCN(c5ccc(Cl)c(Cl)c5)CC4)c3)c2c1
